Activity calls are given as the source filed them. No cut-off for these calls is given here.
Experiments:
HT-1080 = assay: Antimetastatic activity against luciferase-tagged human HT1080 cells xenografted in NOD.Cg-Prkdc<scid>-IL2rg<tm1Wjl>SzJAusb mouse assessed as inhibition of late-stage lung metastasis at 7.5 mg/kg/day, ip administered from day -1 to day 20 measured day 21
[1] = biological target: ENaC gamma subunit (epithelial sodium channel subunit gamma) (Homo sapiens, UniProt P51170); assay: Inhibition of S-3969-stimulated recombinant human ENaC gamma subunit expressed in HEK293 cells at 10 uM preincubated for 5 mins followed by S-3969 stimulation by FLIPR assay; assay type: cell-based; settings: HEK293 cells expressing recombinant human ENaC gamma subunit
Chain of ENaC gamma subunit (epithelial sodium channel subunit gamma) (P51170 whole entry): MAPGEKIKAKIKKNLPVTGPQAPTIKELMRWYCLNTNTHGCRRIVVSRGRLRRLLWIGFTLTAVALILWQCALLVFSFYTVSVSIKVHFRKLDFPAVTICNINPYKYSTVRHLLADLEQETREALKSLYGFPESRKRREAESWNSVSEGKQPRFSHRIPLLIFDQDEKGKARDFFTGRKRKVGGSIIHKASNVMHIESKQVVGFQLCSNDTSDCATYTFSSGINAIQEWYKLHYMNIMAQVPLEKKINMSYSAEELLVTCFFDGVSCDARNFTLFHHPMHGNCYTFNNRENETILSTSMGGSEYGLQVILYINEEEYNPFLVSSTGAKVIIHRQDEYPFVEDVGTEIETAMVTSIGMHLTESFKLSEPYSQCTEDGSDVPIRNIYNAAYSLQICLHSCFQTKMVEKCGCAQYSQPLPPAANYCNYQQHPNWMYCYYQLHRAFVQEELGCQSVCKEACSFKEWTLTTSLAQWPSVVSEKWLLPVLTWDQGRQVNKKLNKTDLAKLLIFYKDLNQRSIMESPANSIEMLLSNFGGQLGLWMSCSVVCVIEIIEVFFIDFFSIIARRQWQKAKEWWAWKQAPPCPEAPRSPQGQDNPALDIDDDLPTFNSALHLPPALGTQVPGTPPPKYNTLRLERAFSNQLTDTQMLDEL
How it was run: (§1)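 HEK-293 cells transfected with human ENaC α, β and γ cDNA together, plated at 20 000 cells/well, incubated overnight at 37 °C. Loaded with membrane-potential red dye for 30 min at 37 °C. Compound preincubated 5 min in HEPES-buffered salt solution (pH 7.4, 0.3% DMSO), then stimulated with 1 µM S-3969, read on FLIPR. Signal normalized to agonist alone (100%) and agonist plus 30 µM benzamil (0%). n = 4 wells.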

[2] = biological target: ENaC alpha subunit (epithelial sodium channel subunit alpha) (Homo sapiens, UniProt P37088); assay: Inhibition of S-3969-stimulated recombinant human ENaC alpha subunit expressed in HEK293 cells at 10 uM preincubated for 5 mins followed by S-3969 stimulation by FLIPR assay; assay type: cell-based; settings: HEK293 cells expressing recombinant human ENaC alpha subunit
Chain of ENaC alpha subunit (epithelial sodium channel subunit alpha) (P37088 whole entry): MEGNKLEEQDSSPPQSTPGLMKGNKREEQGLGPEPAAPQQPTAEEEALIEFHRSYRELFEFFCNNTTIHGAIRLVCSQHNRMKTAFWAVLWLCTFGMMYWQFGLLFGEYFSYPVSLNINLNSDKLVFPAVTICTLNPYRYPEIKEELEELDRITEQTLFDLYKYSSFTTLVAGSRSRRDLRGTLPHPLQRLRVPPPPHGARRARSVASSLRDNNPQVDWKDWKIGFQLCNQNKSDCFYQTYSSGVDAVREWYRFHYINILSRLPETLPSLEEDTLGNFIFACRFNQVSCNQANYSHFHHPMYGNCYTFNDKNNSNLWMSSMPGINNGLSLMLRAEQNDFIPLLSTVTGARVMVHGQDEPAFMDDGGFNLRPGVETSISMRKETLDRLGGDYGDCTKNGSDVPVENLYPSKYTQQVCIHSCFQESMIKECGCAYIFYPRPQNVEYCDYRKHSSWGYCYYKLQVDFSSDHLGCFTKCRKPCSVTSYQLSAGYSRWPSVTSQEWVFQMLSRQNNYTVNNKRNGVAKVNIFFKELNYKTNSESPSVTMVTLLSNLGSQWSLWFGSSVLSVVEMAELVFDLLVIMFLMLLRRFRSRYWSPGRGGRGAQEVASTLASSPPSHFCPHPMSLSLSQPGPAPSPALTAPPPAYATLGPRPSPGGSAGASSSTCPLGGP
How it was run: as §1

[3] = biological target: ENaC beta subunit (epithelial sodium channel subunit beta) (Homo sapiens, UniProt P51168); assay: Inhibition of S-3969-stimulated recombinant human ENaC beta subunit expressed in HEK293 cells at 10 uM preincubated for 5 mins followed by S-3969 stimulation by FLIPR assay; assay type: cell-based; settings: HEK293 cells expressing recombinant human ENaC beta subunit
Chain of ENaC beta subunit (epithelial sodium channel subunit beta) (P51168 whole entry): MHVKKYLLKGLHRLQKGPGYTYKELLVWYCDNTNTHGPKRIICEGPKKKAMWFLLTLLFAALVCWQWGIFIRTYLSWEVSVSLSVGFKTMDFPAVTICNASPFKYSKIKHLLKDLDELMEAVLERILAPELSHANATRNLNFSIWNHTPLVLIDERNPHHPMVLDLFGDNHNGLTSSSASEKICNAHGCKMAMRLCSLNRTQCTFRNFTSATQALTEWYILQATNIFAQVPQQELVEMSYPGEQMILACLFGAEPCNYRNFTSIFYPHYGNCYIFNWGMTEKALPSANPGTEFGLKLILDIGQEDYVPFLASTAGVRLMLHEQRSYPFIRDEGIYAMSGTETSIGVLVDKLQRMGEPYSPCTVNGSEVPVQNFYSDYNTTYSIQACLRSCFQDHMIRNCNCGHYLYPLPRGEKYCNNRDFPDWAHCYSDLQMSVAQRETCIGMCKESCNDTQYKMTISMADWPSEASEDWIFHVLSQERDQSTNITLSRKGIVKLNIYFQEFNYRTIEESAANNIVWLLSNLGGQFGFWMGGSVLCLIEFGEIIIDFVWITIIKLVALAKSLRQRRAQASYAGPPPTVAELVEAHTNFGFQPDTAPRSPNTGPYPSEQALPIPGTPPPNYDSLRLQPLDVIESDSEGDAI
How it was run: as §1

## N=C(N)NC(=O)c1nc(Cl)c(N)nc1N [AMILORIDE]
HT-1080
  inhibition: inactive
[1]
  inhibition at 5 min, 10 µM: 68%
[2]
  inhibition at 5 min, 10 µM: 68%
[3]
  inhibition at 5 min, 10 µM: 68%
